Values after ≈ are worked out from the molar mass of the structure shown.
How the values were obtained:
Type in all cases: functional
[1] = test system: Staphylococcus aureus; assay: Antibacterial activity against Staphylococcus aureus ATCC 29213 after 24 hrs by two fold serial dilution method; details: ATCC 29213, 24 h
Method in brief: (§1)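 MICs determined by modified microbroth twofold dilution per NCCLS. Compounds were tested at 512, 256, 128, 64, 32, 16, 8, 4, 2, 1 and 0.5 µg/mL. Dilutions were inoculated and incubated at 37 °C for 24 h. A DMSO solvent control in test medium was run at the same dilutions.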

[2] = test system: Staphylococcus aureus; assay: Antibacterial activity against Methicillin-Resistant Staphylococcus aureus subsp. aureus N315 after 24 hrs by two fold serial dilution method; details: N315, 24 h
Method in brief: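 Modified microbroth dilution following National Committee for Clinical Laboratory Standards methods. Twofold serial dilutions were set at 512, 256, 128, 64, 32, 16, 8, 4, 2, 1 and 0.5. Dilutions were inoculated with strain N315 and incubated at 37 °C for 24 h. A solvent control used medium with DMSO at the same dilutions. Read-out was the MIC.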

[3] = test system: Bacillus subtilis; assay: Antibacterial activity against Bacillus subtilis ATCC 21216 after 24 hrs by two fold serial dilution method; details: ATCC 21216, 24 h; method in brief: as §1
[4] = test system: Escherichia coli; assay: Antibacterial activity against Escherichia coli ATCC 25922 after 24 hrs by two fold serial dilution method; details: ATCC 25922, 24 h; method in brief: as §1
[5] = test system: Pseudomonas aeruginosa; assay: Antibacterial activity against Pseudomonas aeruginosa ATCC 27853 after 24 hrs by two fold serial dilution method; details: ATCC 27853, 24 h; method in brief: as §1
[6] = test system: Proteus vulgaris; assay: Antibacterial activity against Proteus vulgaris ATCC 49027 after 24 hrs by two fold serial dilution method; details: ATCC 49027, 24 h; method in brief: as §1
[7] = test system: Candida albicans; assay: Antifungal activity against Candida albicans ATCC 76615 after 24 hrs by two fold serial dilution method; details: ATCC 76615, 24 h
Method in brief: (§2)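 Modified NCCLS microbroth dilution, with eleven compound concentrations from 0.5 to 512 µg/mL. Dilutions were inoculated and incubated at 35 °C for 24 h. MIC50 was taken as the first well showing about 50% growth reduction versus the drug-free well.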

[8] = test system: Aspergillus fumigatus; assay: Antifungal activity against Aspergillus fumigatus ATCC 96918 after 24 hrs by two fold serial dilution method; details: ATCC 96918, 24 h; method in brief: as §2

Row | Structure (SMILES) | MIC50 [1] | MIC50 [2] | MIC50 [3] | MIC50 [4] | MIC50 [5] | MIC50 [6] | MIC50 [7] | MIC50 [8]
1 | BrCCCCn1c2ccccc2c2ccccc21 | 256 mg/L (≈ 847 µM) | > 512 mg/L | > 512 mg/L | > 512 mg/L | 128 mg/L (≈ 424 µM) | > 512 mg/L | 512 mg/L (≈ 1690 µM) | > 512 mg/L
2 | c1ccc2c(c1)c1ccccc1n2CCCCn1cncn1 | 256 mg/L (≈ 882 µM) | > 512 mg/L | > 512 mg/L | 32 mg/L (≈ 110 µM) | 128 mg/L (≈ 441 µM) | > 512 mg/L | 2 mg/L (≈ 6.89 µM) | > 512 mg/L
3 | c1ccc2c(c1)c1ccccc1n2CCCCCCn1cncn1 | 32 mg/L (≈ 100 µM) | 64 mg/L (≈ 201 µM) | > 512 mg/L | 16 mg/L (≈ 50.2 µM) | 32 mg/L (≈ 100 µM) | > 512 mg/L | 2 mg/L (≈ 6.28 µM) | > 512 mg/L
4 | Clc1ccc(C[n+]2cnn(Cc3ccc(Cn4c5ccccc5c5ccccc54)cc3)c2)c(Cl)c1.[Cl-] | 2 mg/L | 8 mg/L | 2 mg/L | 2 mg/L | 4 mg/L | 8 mg/L | 32 mg/L | 64 mg/L
5 | c1ccc2c(c1)c1ccccc1n2Cc1ccc(Cn2c3ccccc3c3ccccc32)cc1 | 256 mg/L (≈ 586 µM) | > 512 mg/L | > 512 mg/L | > 512 mg/L | > 512 mg/L | > 512 mg/L | > 512 mg/L | > 512 mg/L
6 | c1ccc2c(c1)c1ccccc1n2CCCCn1c2ccccc2c2ccccc21 | > 512 mg/L | > 512 mg/L | > 512 mg/L | > 512 mg/L | > 512 mg/L | 64 mg/L (≈ 165 µM) | > 512 mg/L | > 512 mg/L
7 | c1ccc2c(c1)c1ccccc1n2CCCCCCn1c2ccccc2c2ccccc21 | 128 mg/L (≈ 307 µM) | > 512 mg/L | > 512 mg/L | > 512 mg/L | > 512 mg/L | > 512 mg/L | > 512 mg/L | 256 mg/L (≈ 615 µM)
8 | c1ccc2c(c1)c1ccccc1n2CCCCn1ccnc1 | 2 mg/L (≈ 6.91 µM) | 4 mg/L (≈ 13.8 µM) | 4 mg/L (≈ 13.8 µM) | 8 mg/L (≈ 27.6 µM) | 1 mg/L (≈ 3.46 µM) | 1 mg/L (≈ 3.46 µM) | 16 mg/L (≈ 55.3 µM) | 64 mg/L (≈ 221 µM)
9 | c1ccc2c(c1)c1ccccc1n2CCCCCCn1ccnc1 | 8 mg/L (≈ 25.2 µM) | 8 mg/L (≈ 25.2 µM) | 8 mg/L (≈ 25.2 µM) | 4 mg/L (≈ 12.6 µM) | 1 mg/L (≈ 3.15 µM) | 1 mg/L (≈ 3.15 µM) | 16 mg/L (≈ 50.4 µM) | 128 mg/L (≈ 403 µM)
10 | c1ccc2c(c1)c1ccccc1n2Cc1ccc(Cn2cncn2)cc1 | 256 mg/L (≈ 756 µM) | > 512 mg/L | > 512 mg/L | 32 mg/L (≈ 94.6 µM) | > 512 mg/L | > 512 mg/L | 4 mg/L (≈ 11.8 µM) | > 512 mg/L
11 | BrCCCCCCn1c2ccccc2c2ccccc21 | 128 mg/L (≈ 388 µM) | > 512 mg/L | > 512 mg/L | > 512 mg/L | > 512 mg/L | > 512 mg/L | > 512 mg/L | 512 mg/L (≈ 1550 µM)
12 | c1ccc2c(c1)c1ccccc1n2Cc1ccc(Cn2ccnc2)cc1 | 1 mg/L (≈ 2.96 µM) | 8 mg/L (≈ 23.7 µM) | 4 mg/L (≈ 11.9 µM) | 8 mg/L (≈ 23.7 µM) | 1 mg/L (≈ 2.96 µM) | 4 mg/L (≈ 11.9 µM) | 16 mg/L (≈ 47.4 µM) | > 512 mg/L
13 | BrCc1ccc(Cn2c3ccccc3c3ccccc32)cc1 | 128 mg/L (≈ 365 µM) | > 512 mg/L | 256 mg/L (≈ 731 µM) | 256 mg/L (≈ 731 µM) | 256 mg/L (≈ 731 µM) | 512 mg/L (≈ 1460 µM) | > 512 mg/L | > 512 mg/L
14 | O=C(N[C@H](CO)[C@H](O)c1ccc([N+](=O)[O-])cc1)C(Cl)Cl [CHLORAMPHENICOL] | 64 mg/L (≈ 198 µM) | 8 mg/L (≈ 24.8 µM) | > 512 mg/L | 64 mg/L (≈ 198 µM) | > 512 mg/L | 16 mg/L (≈ 49.5 µM) | – | –
15 | OC(Cn1cncn1)(Cn1cncn1)c1ccc(F)cc1F [FLUCONAZOLE] | – | – | – | – | – | – | 0.5 mg/L (≈ 1.63 µM) | 512 mg/L (≈ 1670 µM)
16 | CCn1cc(C(=O)O)c(=O)c2cc(F)c(N3CCNCC3)cc21 [NORFLOXACIN] | 8 mg/L (≈ 25.1 µM) | 1 mg/L (≈ 3.13 µM) | 1 mg/L (≈ 3.13 µM) | 0.5 mg/L (≈ 1.57 µM) | 2 mg/L (≈ 6.26 µM) | 1 mg/L (≈ 3.13 µM) | – | –
